This note sets out measurements from ChEMBL document CHEMBL3351873, “Synthesis, biological evaluation and molecular docking of novel chalcone-coumarin hybrids as anticancer and antimalarial agents” (Eur J Med Chem, 2014).

As a reminder, the IC50 is the point on the concentration scale where inhibition reaches its midpoint.

The subject of one series is HuCC-A1. Nature of the series: (§1) Cytotoxicity against human HuCCa1 cells assessed as reduction in cell viability after 48 hrs by MTT assay. It counts as functional, cell-based. The procedure, abridged:
(§2)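 Adherent cells plated at 10,000–20,000 cells/well and allowed 24 h at 37 °C (5% CO₂) before an equal volume of medium with serially diluted compound was added. Etoposide and/or doxorubicin were positive controls and DMSO the negative control. After a further 48 h, surviving cells were measured by MTT. IC50 is the concentration giving 50% growth inhibition relative to the DMSO control.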

The next series deals with Plasmodium falciparum. Nature of the series: Antimalarial activity against multidrug-resistant Plasmodium falciparum K1 after 24 hrs by [3H]hypoxanthine incorporation assay. The format is functional, organism-based. The procedure, abridged:
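P. falciparum K1 kept in RPMI 1640 with 20 mM HEPES, NaHCO₃, 10% human serum and 3% erythrocytes at 37 °C under 3% CO₂, passaged daily. Early ring-stage parasites (1% parasitemia, 1.5% erythrocytes) were exposed to compound (0.1% DMSO final) for 24 h. [3H]hypoxanthine was then added for a further 24 h. Incorporation was counted by scintillation and expressed as percent parasite growth.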

A short description of series [1]: (§3) Cytotoxicity against human MOLT3 cells assessed as reduction in cell viability after 48 hrs by XTT assay. It counts as functional, cell-based. As to conditions: MOLT-3, 48 h. The procedure, abridged:
(§4)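 Suspension cells plated at 10,000–20,000 cells/well and pre-incubated 24 h at 37 °C, 5% CO₂. Serial compound dilutions were added in an equal volume of medium, with etoposide and/or doxorubicin as positive controls and DMSO as negative control, then incubated 48 h more. Viable cells were read by XTT. IC50 is taken as 50% growth inhibition versus the DMSO control.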
Background: Formazan colour is commonly taken as a measure of viable cells.

The test system of the next series is Vero. Put plainly: Cytotoxicity against african green monkey Vero cells assessed as reduction in cell viability after 4 days by green fluorescent protein detection method. It counts as cell-based. As to conditions: chlorocebus sabaeus, 96 h. The procedure, abridged: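 GFP-expressing Vero cells (stably transfected with pEGFP-N1) seeded at 3.3 × 10⁴ cells/mL onto compounds prediluted in 0.5% DMSO; 4 days at 37 °C, 5% CO₂. Fluorescence read at ex 485/em 535 nm, day-0 background subtracted. IC50 from dose-response curves over 6 concentrations (3-fold serial dilutions). Ellipticine positive control, 0.5% DMSO negative control.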

For a further series, the system named is A549. Nature of the series: Cytotoxicity against human A549 cells assessed as reduction in cell viability after 48 hrs by MTT assay. As to conditions: for IC50: A549, 48 h. The format is functional, cell-based. The gist of the method: as §2
Series [2] deals with HepG2. Put plainly: Cytotoxicity against human HepG2 cells assessed as reduction in cell viability after 48 hrs by MTT assay. As to conditions: for IC50: HepG2, 48 h. It counts as functional, cell-based. The procedure, abridged:
as §2

Series [3] in a line: as §1. It counts as functional, cell-based. Particulars: HuCC-A1, 48 h. The gist of the method: as §2
Series [4] relates to HepG2. Put plainly: Ratio of etoposide IC50 to compound IC50 for human HepG2 cells assessed as reduction in cell viability after 48 hrs by MTT assay. It counts as functional.
Another series has as its system MOLT-3. The series is described as §3. The format is functional, cell-based. The gist of the method:
as §4

[5] abbreviates: Plasmodium falciparum, K1, read-out: IC50.

The source made the active and inactive calls. No cut-off for these calls is given here.

Regarding `COc1cc(/C=C/C(=O)c2ccc(-n3cc(COc4ccc5ccc(=O)oc5c4)nn3)cc2)cc(OC)c1OC`, the result in the series with HuCC-A1, in the series on A549 and with HepG2 [2] was inactive. Moreover, the results for the 50% inhibitory concentration (IC50) entry (in the series with Plasmodium falciparum; in [1]) were “Not Active” and 79.5 µM, respectively. For the same compound, in the series with Vero, the Activity entry is “Non-toxic”.
`COc1ccc(/C=C/C(=O)c2cccc(-n3cc(COc4ccc5ccc(=O)oc5c4)nn3)c2)c(OC)c1OC`: the outcome in the series with HuCC-A1, with A549 and in the series on HepG2 [2] was inactive. Moreover, the IC50 in the series with Plasmodium falciparum (setting [5]) was 13 µM; in [1] it was 3.89 µM. In addition, the Activity result in the series with Vero is “Non-toxic”.
Regarding `COc1cc(/C=C/C(=O)c2ccc(-n3cc(COc4cc(=O)oc5ccccc45)nn3)cc2)cc(OC)c1OC`, the outcome in the series with HuCC-A1, with A549 and in the series on HepG2 [2] was inactive. Moreover, the figures for the IC50 result (with Plasmodium falciparum; in series [1]) were “Not Active” and 6.58 µM, respectively. Moreover, the Activity result with Vero is “Non-toxic”.
`COc1ccc(/C=C/C(=O)c2cccc(-n3cc(COc4cc(=O)oc5ccccc45)nn3)c2)c(OC)c1OC`: the IC50 in series [3] stood at 6.13 µM; in the series with Plasmodium falciparum (setting [5]) it was 7.47 µM; in series [1], 1.13 µM. Besides, the Activity entry in the series with Vero is “Non-toxic”. Besides, the result in the series on A549 and with HepG2 [2] was inactive.
As for `Cc1c2ccncc2c(C)c2c1[nH]c1ccccc12` [ELLIPTECINE], the IC50 with Vero turned out to be 1.94 µM.
`COc1cc([C@@H]2c3cc4c(cc3[C@@H](O[C@@H]3O[C@@H]5CO[C@@H](C)O[C@H]5[C@H](O)[C@H]3O)[C@H]3COC(=O)[C@H]23)OCO4)cc(OC)c1O` [ETOPOSIDE]: in [1], the IC50 is 0.051 µM.
For the compound `C[C@H]1[C@@H](O)O[C@@H]2O[C@@]3(C)CC[C@H]4[C@H](C)CC[C@@H]1[C@@]24OO3` [ARTENIMOL], the half-maximal inhibitory concentration (IC50) in the series with Plasmodium falciparum (setting [5]) turned out to be 0.0011 µM.
Regarding `COc1cccc2c1C(=O)c1c(O)c3c(c(O)c1C2=O)C[C@@](O)(C(=O)CO)C[C@@H]3O[C@H]1C[C@H](N)[C@H](O)[C@H](C)O1` [DOXORUBICIN], in series [3], the IC50 was determined as 0.83 µM.
For the compound `COc1cccc(/C=C/C(=O)c2cccc(-n3cc(COc4cc(=O)oc5ccccc45)nn3)c2)c1OC`, the “Ratio IC50” value with HepG2 [4] is on record as 7. The IC50 in [3] turned out to be 2.36 µM; in the series with Plasmodium falciparum (setting [5]) it was 4.73 µM; in series [1], 0.53 µM; with Vero it was 3.91 µM; in the series with A549, 18.1 µM; in the series on HepG2 [2] it was 4.26 µM.
As for `COc1ccc(/C=C/C(=O)c2ccc(-n3cc(COc4ccc5ccc(=O)oc5c4)nn3)cc2)c(OC)c1OC`, the result in the series on HuCC-A1, in the series with A549 and in the series on HepG2 [2] was inactive. Moreover, the IC50 entry was “Not Active” with Plasmodium falciparum and 22.5 µM in [1]. Moreover, in the series on Vero, the Activity result was “Non-toxic”.
In the case of `COc1ccc(/C=C/C(=O)c2ccc(-n3cc(COc4cc(=O)oc5ccccc45)nn3)cc2)c(OC)c1OC`, the result in the series on HuCC-A1 and in the series on A549 was inactive. Also, the IC50 with Plasmodium falciparum (setting [5]) was determined as 1.6 µM; in [1], 12.3 µM; with HepG2 [2], 22.9 µM. In the series on Vero, the Activity entry is given as “Non-toxic”.
In the case of `COc1cccc(/C=C/C(=O)c2cccc(-n3cc(COc4ccc5ccc(=O)oc5c4)nn3)c2)c1OC`, the IC50 in series [3] is 11.1 µM; with Plasmodium falciparum (setting [5]), 6.63 µM; in series [1], 5.16 µM; with Vero it was 35 µM; in the series with A549, 31.4 µM; in the series with HepG2 [2], 15.7 µM.
In the case of `COc1cccc(/C=C/C(=O)c2ccc(-n3cc(COc4ccc5ccc(=O)oc5c4)nn3)cc2)c1OC`, the IC50 was 4.81 µM in series [3], “Not Active” in the series with Plasmodium falciparum, 7.95 µM in the series with A549 and 8.18 µM with HepG2 [2]. Further, the result with MOLT-3 was inactive. In addition, the Activity entry with Vero was “Non-toxic”.
Take `COc1ccc(/C=C/C(=O)c2cccc(-n3cc(COc4ccc5ccc(=O)oc5c4)nn3)c2)cc1OC`: the IC50 is 33.4 µM in series [3], “Not Active” with Plasmodium falciparum and 3.12 µM in series [1]. The Activity result in the series on Vero is recorded as “Non-toxic”. For the same compound, the outcome with A549 and in the series on HepG2 [2] was inactive.
In the case of `COc1ccc(/C=C/C(=O)c2cccc(-n3cc(COc4cc(=O)oc5ccccc45)nn3)c2)cc1OC`, the figures for the IC50 (in series [3]; in the series on Plasmodium falciparum; in [1]) were 38.6 µM, “Not Active” and 3.91 µM, respectively. Further, the Activity entry in the series on Vero is reported as “Non-toxic”. Also, the outcome in the series on A549 and with HepG2 [2] was inactive.
